Data: ChEMBL document CHEMBL4414663, “Pyrazole-4-Carboxamide (YW2065): A Therapeutic Candidate for Colorectal Cancer via Dual Activities of Wnt/β-Catenin Signaling Inhibition and AMP-Activated Protein Kinase (AMPK) Activation” (J Med Chem, 2019)
Calls of active or inactive are those of the source. The rule behind the calls is not given here.

Assays:
[1] = test system: SW480; test: Growth inhibition of human SW480 cells at 50 uM by Cell-titer-fluor reagent based assay relative to control; type: functional; conditions: read-out: GI
[2] = test system: Mus musculus; test: Activation of AMPK in nude mouse xenografted with human SW620 cells assessed as increase in AMPK phosphorylation at 50 mg/kg, ip QD for 32 consecutive days by Western blot analysis; type: functional, organism-based
Summary of the method: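 Nude mice carried subcutaneous SW620 xenografts (2×10^6 cells, right flank). Dosing began once mean tumor volume reached 100–200 mm³: 50 mg/kg ip once daily for 32 days, vehicle 10% DMSO/10% Kolliphor/80% saline. Tumors taken at day 32 and lysed in RIPA with protease inhibitors. Western blot with 20 µL of 2 mg/mL lysate on 7.5% SDS-PAGE, probed for pAMPK/AMPK or pACC/ACC, ECL detection.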

[3] = Toxicity in C57BL/6 mouse assessed as effect on BUN level at 100 mg/kg/day, ip for 21 days; type: organism-based; conditions: in vivo, 504 h
[4] = test system: SW-620; test: Induction of apoptosis in human SW620 cells assessed as early apoptotic cells level at 1 uM incubated for 48 hrs by AAD-7 and FITC-annexin-V staining based flow cytometry (reference value: 18.6%); type: functional
[5] = target: Protein kinase C theta type (Homo sapiens) (UniProt Q04759); test: Inhibition of PRKCQ (unknown origin) at 1000 nM relative to control
Chain of Protein kinase C theta type (Homo sapiens) (Q04759 whole entry, looked up): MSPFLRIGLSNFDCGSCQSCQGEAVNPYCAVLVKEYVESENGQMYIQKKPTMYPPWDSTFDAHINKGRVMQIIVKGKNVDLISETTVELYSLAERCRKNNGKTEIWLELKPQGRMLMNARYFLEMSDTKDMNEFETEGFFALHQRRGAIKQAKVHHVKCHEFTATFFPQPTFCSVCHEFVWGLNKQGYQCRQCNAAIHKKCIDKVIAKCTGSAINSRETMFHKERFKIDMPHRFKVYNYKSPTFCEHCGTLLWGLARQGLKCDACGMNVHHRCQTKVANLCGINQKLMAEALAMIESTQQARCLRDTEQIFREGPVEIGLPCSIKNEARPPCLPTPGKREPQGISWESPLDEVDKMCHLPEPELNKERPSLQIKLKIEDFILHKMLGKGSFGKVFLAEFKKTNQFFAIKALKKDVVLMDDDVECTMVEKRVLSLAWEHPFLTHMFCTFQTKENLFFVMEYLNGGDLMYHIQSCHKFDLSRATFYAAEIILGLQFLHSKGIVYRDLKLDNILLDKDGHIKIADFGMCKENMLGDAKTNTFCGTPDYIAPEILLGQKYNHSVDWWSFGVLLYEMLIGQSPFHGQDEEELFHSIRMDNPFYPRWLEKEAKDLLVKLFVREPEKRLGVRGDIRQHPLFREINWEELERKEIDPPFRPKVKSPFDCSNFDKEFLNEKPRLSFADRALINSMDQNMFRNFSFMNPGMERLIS
Summary of the method: (§1)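 Single-concentration screen at 1000 nM against a 273-kinase panel, reported as percent inhibition.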

[6] = organism: Homo sapiens; test: Inhibition of Wnt/beta-Catenin signaling in human SW620 cells assessed as reduction in c-Myc mRNA expression at 10 uM incubated for 24 hrs by real-time PCR analysis; type: cell-based
Summary of the method: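 SW620 cells (RPMI 1640, 10% FBS) in 6-well plates, incubated 24 h, then treated with compound at several concentrations, three replicates each, for 24 h. Total RNA isolated with Trizol/phenol-chloroform; 2 µg reverse transcribed; Wnt target gene mRNA quantified by PCR.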

[7] = Cmax in C57BL/6J mouse at 5 mg/kg, po by UPLC-MS analysis; type: ADME, organism-based; parameters: dose 5 mg/kg, route oral; conditions: in vivo
Summary of the method: (§2)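 Male C57BL/6J mice, 2-3 months, 23-26 g. Single 5 mg/kg dose in 5% Kolliphor in saline, given iv (n=3) or by oral gavage (n=5). Tail-vein blood taken at 0.25, 0.5, 1, 4, 8 and 12 h and spun to plasma. Plasma analysed by LC-MS/MS on a triple quadrupole with a C18 column. Parameters from non-compartmental analysis.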

[8] = test system: SW-620; test: Induction of apoptosis in human SW620 cells assessed as necrotic cells level at 1 uM incubated for 48 hrs by AAD-7 and FITC-annexin-V staining based flow cytometry (reference value: 0.027%); type: functional
[9] = test system: SW480; test: Induction of apoptosis in human SW480 cells incubated for 48 hrs by AAD-7 and FITC-annexin-V staining based flow cytometry; type: functional, cell-based
[10] = target: High affinity nerve growth factor receptor (Homo sapiens) (UniProt P04629); test: Inhibition of NTRK1 (unknown origin) at 1000 nM relative to control; summary of the method: as §1
Chain of High affinity nerve growth factor receptor (Homo sapiens) (P04629 33-796 limits assumed): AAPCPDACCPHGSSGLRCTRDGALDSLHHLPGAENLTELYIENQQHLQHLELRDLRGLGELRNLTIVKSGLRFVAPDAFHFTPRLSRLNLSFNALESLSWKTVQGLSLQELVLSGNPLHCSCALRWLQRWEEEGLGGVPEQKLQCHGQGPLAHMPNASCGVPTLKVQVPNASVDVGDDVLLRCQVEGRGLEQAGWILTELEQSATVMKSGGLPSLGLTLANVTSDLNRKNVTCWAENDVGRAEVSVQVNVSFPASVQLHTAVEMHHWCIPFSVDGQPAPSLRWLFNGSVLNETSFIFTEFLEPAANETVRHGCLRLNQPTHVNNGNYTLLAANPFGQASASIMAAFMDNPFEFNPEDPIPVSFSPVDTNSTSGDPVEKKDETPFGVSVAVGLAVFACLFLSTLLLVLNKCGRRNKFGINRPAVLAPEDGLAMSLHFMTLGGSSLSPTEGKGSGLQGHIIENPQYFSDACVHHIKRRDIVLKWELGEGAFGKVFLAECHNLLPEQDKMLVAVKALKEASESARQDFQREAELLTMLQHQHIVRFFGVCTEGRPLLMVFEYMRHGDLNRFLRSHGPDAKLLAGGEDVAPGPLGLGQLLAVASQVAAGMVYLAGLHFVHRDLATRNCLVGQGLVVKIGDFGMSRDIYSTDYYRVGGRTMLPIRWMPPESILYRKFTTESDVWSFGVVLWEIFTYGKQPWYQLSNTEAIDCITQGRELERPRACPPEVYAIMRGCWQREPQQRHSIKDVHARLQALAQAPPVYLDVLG

[11] = Half life in C57BL/6J mouse at 5 mg/kg, iv by UPLC-MS analysis; type: ADME, organism-based; conditions: in vivo; summary of the method: as §2
[12] = test system: Mus musculus; test: Inhibition of Wnt/beta-Catenin signaling in nude mouse xenografted with human SW620 cells assessed as reduction in MMP7 mRNA expression at 50 mg/kg, ip QD for 32 consecutive days by RT-PCR analysis; type: organism-based; conditions: in vivo
Summary of the method: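 Six-week-old nude mice implanted subcutaneously in the right flank with 2×10^6 SW620 cells. Randomized at mean tumor volume 100–200 mm³, n = 6/group. Dosed IP once daily for 32 days at 10 or 50 mg/kg, or vehicle (10% DMSO, 10% Kolliphor, 80% saline). Tumors collected at day 32; Axin-2, MMP-7 and S100A4 expression measured by RT-PCR.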

[13] = test system: SW-620; test: Induction of apoptosis in human SW620 cells assessed as necrotic cells level at 10 uM incubated for 48 hrs by AAD-7 and FITC-annexin-V staining based flow cytometry (reference value: 0.027%); type: functional
[14] = test system: SW-620; test: Antitumor activity against human SW620 cells xenografted in nude mouse assessed as reduction in tumor weight at 50 mg/kg, ip QD for 32 consecutive days; type: functional, organism-based
Summary of the method: (§3)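 Six-week-old nude mice injected subcutaneously with 2×10^6 SW620 cells. Randomised at mean tumor volume 100–200 mm³ (n=6/group). Given 10 or 50 mg/kg ip daily for 32 consecutive days; vehicle 10% DMSO, 10% Kolliphor, 80% saline. Tumor volume measured every other day. Tumors weighed after euthanasia at day 32. t test against vehicle.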

[15] = test system: SW-620; test: Induction of apoptosis in human SW620 cells assessed as late apoptotic cells level at 10 uM incubated for 48 hrs by AAD-7 and FITC-annexin-V staining based flow cytometry (reference value: 7.6%); type: functional
[16] = organism: Homo sapiens; test: Inhibition of Wnt/beta-Catenin signaling in human SW620 cells assessed as reduction in beta-catenin protein level at 1 to 30 uM by Western blot analysis; type: cell-based
Summary of the method: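 SW620 cells treated with a dose range of compound and lysed in RIPA buffer with protease inhibitor. Protein at 2 mg/mL, denatured at 98 °C for 5 min, run on 7.5% SDS-PAGE and transferred to nitrocellulose. Blocked in 5% BSA; rabbit anti-β-catenin (1:2,000) overnight at 4 °C with β-actin as loading control. HRP secondary (1:8000), 2 h; ECL detection.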

[17] = AUC (0 to infinity) in C57BL/6J mouse at 5 mg/kg, iv by UPLC-MS analysis; type: ADME, organism-based; parameters: dose 5 mg/kg, route intravenous, time infinity; conditions: in vivo; summary of the method: as §2
[18] = AUC (0 to infinity) in C57BL/6J mouse at 5 mg/kg, po by UPLC-MS analysis; type: ADME, organism-based; parameters: dose 5 mg/kg, time infinity, route oral; conditions: in vivo; summary of the method: as §2
[19] = Toxicity in C57BL/6 mouse assessed as effect on body weight at 100 mg/kg/day, ip for 21 days; type: organism-based; conditions: in vivo, 504 h
[20] = Toxicity in C57BL/6 mouse assessed as effect on ALT level at 100 mg/kg/day, ip for 21 days; type: organism-based; conditions: in vivo, 504 h
[21] = test system: SW-620; test: Growth inhibition of human SW620 cells over-expressing constitutively active beta-catenin S33Y mutant incubated for 72 hrs by Cell-titer-fluor reagent based assay; type: functional; conditions: SW-620, 72 h
Summary of the method: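 SW620 cells, parental, overexpressing β-catenin S33Y, or with Axin-1 knocked down by lentiviral shRNA. Treated with compound or vehicle for 72 h.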

[22] = target: Cyclin-dependent kinase 17 (Homo sapiens) (UniProt Q00537); test: Inhibition of CDK17 (unknown origin) at 1000 nM relative to control; summary of the method: as §1
Chain of Cyclin-dependent kinase 17 (Homo sapiens) (Q00537 whole entry, looked up): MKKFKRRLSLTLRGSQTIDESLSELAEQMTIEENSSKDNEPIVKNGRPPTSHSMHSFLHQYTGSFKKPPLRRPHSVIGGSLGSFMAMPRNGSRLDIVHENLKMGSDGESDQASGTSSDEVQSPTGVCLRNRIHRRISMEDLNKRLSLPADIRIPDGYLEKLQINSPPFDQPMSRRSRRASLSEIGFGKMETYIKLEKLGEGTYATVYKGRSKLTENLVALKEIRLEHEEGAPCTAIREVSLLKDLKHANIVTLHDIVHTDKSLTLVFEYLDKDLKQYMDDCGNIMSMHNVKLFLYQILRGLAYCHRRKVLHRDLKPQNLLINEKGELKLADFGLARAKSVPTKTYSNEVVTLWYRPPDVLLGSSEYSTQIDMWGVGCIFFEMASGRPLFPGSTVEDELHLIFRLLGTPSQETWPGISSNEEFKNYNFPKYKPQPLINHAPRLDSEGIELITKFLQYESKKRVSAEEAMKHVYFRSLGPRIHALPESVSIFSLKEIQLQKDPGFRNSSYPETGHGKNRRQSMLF

[23] = target: Serine/threonine-protein kinase Nek6 (Homo sapiens) (UniProt Q9HC98); test: Inhibition of NEK6 (unknown origin) at 1000 nM relative to control; summary of the method: as §1
Chain of Serine/threonine-protein kinase Nek6 (Homo sapiens) (Q9HC98 whole entry): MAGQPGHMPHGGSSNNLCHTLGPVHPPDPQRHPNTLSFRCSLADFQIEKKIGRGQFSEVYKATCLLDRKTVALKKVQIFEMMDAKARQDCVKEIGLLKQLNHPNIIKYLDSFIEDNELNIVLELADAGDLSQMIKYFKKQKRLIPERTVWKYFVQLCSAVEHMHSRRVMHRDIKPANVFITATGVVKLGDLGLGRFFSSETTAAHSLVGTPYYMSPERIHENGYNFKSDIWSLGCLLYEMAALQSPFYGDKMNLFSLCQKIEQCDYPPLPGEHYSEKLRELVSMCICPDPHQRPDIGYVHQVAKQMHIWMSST

[24] = test system: SW-620; test: Induction of apoptosis in human SW620 cells assessed as late apoptotic cells level at 3 uM incubated for 48 hrs by AAD-7 and FITC-annexin-V staining based flow cytometry (reference value: 7.6%); type: functional
[25] = test system: SW-620; test: Antitumor activity against human SW620 cells xenografted in nude mouse assessed as reduction in tumor volume at 10 mg/kg, ip QD for 32 consecutive days; type: functional, organism-based; summary of the method: as §3

inhibition [5]: Active | Cmax [7]: 5200 ng/mL | inhibition [10]: Active | half-life [11]: 3.1 h | inhibition (INH) [12]: Active | AUC(0-inf) [17]: 57500 ng·h/mL | AUC(0-inf) [18]: 13200 ng·h/mL | IC50 [21]: 67.8 nM | inhibition [22]: Active | inhibition [23]: Active
SMILES: Cc1c(C(=O)Nc2ccc3ccccc3n2)cnn1-c1ccccc1Br
inhibition of growth at 50 µM [1]: > 50% | Activity [2]: Active | Activity [3]: Non-Toxic | Activity [4]: 23.4% | inhibition [6]: Active | Activity [8]: 0% | Activity [9]: Dose-dependent effect | Activity [13]: 0.00722% | Activity [14]: Active | Activity [15]: 20% | inhibition [16]: Active | Activity [19]: Non-Toxic | Activity [20]: Non-Toxic | Activity [24]: 19.2% | Activity [25]: Active
